Reference: ChEMBL document CHEMBL3297654, “Synthesis, antimicrobial and cytotoxic activities, and structure-activity relationships of gypsogenin derivatives against human cancer cells” (Eur J Med Chem, 2014)
Values after ≈ are worked out from the molar mass of the structure shown. Active and inactive are the calls of the source. The rule behind the calls is not given here.

Experiments:
[1] = system: Bacillus subtilis; assay: Antimicrobial activity against Bacillus subtilis ATCC 6633 assessed as zone of inhibition at 30 uL for 24 hrs at 30 degC by disk diffusion test; type: functional
In short: (§1)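 Agar well diffusion on Mueller Hinton agar seeded with 0.1 mL broth culture (18–24 h), adjusted to 0.5 McFarland (about 1×10^8 bacteria or 1×10^6 yeast cells/mL). A 6 mm well is filled with 30 µL of compound from a fresh 1000 µg/mL DMSO stock. Plates are held at 30 °C for 24 h and inhibition zone diameter is read in mm.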

[2] = system: HeLa; assay: Antiproliferative activity against human HeLa cells after 24 and 72 hrs by MTT assay; type: functional, cell-based
In short: (§2)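 ATCC human cell lines are kept in RPMI, DMEM or McCoy's 5A with 10–15% heat-inactivated FCS at 37 °C and 5% CO2. They are seeded at 1×10^4–1×10^5 cells/mL in 48-well plates and exposed to 0.5, 10, 20 or 40 µM. Viability is read by MTT (590 nm) at 24 and 72 h. Growth is expressed relative to untreated cells and IC50 is fitted, in triplicate.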

[3] = system: Candida albicans; assay: Antimicrobial activity against Candida albicans ATCC 10231 assessed as zone of inhibition at 30 uL for 24 hrs at 30 degC by disk diffusion test; type: functional, organism-based; in short: as §1
[4] = system: HeLa; assay: Induction of necrosis in human HeLa cells at 20 uM after 48 hrs by Hoechst 33258/propidium iodide staining based phase contrast microscopic analysis; type: functional
In short: (§3)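 Cells in 48-well plates treated with 0.5, 10, 20 or 40 µM for 24 and 48 h. Values are read at 48 h, 20 µM for test agents and 0.5 µM for controls. Staining is Hoechst 33258/propidium iodide double staining with fluorescence microscopy. Blue nuclei are viable or early-to-mid apoptotic, and pink nuclei are late apoptotic or necrotic. Apoptosis and necrosis are scored from chromatin condensation as % of cells. Cells are grown at 37 °C in 5% CO2 in RPMI, DMEM or McCoy's 5A with 10–15% heat-inactivated FCS.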

[5] = system: MCF7; assay: Induction of necrosis in human MCF7 cells at 20 uM after 48 hrs by Hoechst 33258/propidium iodide staining based phase contrast microscopic analysis; type: functional; in short: as §3
[6] = system: Caco-2; assay: Induction of apoptosis in human Caco2 cells at 20 uM after 48 hrs by Hoechst 33258/propidium iodide staining based phase contrast microscopic analysis; type: functional; in short: as §3
[7] = system: Staphylococcus epidermidis; assay: Antimicrobial activity against Staphylococcus epidermidis ATCC 12228 assessed as zone of inhibition at 30 uL for 24 hrs at 37 degC by disk diffusion test; type: functional, organism-based
In short: (§4)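 Compound (30 µL of a fresh 1000 µg/mL DMSO stock) goes into a 6 mm well cut in Mueller Hinton agar inoculated with 0.1 mL broth culture adjusted to 0.5 McFarland (about 1×10^8 cells/mL). Plates are incubated 24 h at 37 °C, then zone of inhibition diameter is measured in mm.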

[8] = system: Klebsiella pneumoniae; assay: Antimicrobial activity against Klebsiella pneumoniae ATCC 13882 assessed as zone of inhibition at 30 uL for 24 hrs at 37 degC by disk diffusion test; type: functional, organism-based; in short: as §4
[9] = system: MCF7; assay: Antiproliferative activity against human MCF7 cells after 24 and 72 hrs by MTT assay; type: functional, cell-based; in short: as §2
[10] = system: Bacillus subtilis; assay: Antimicrobial activity against Bacillus subtilis ATCC 6633 for 24 hrs by microdillution method; type: functional
In short: (§5)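 Broth microdilution. Compound is dissolved in DMSO (2 mg/mL) and diluted in Mueller Hinton broth as two-fold serial dilutions from 256 to 0.125 µg/mL. Bacteria are pre-grown in nutrient broth at 30 °C, and the final inoculum is about 10^6 cfu/mL. Tests are incubated 37 °C for 24 h. MIC is the lowest concentration giving complete inhibition. Streptomycin is the positive control.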

[11] = system: Micrococcus luteus; assay: Antimicrobial activity against Micrococcus luteus ATCC 9341 assessed as zone of inhibition at 30 uL for 24 hrs at 30 degC by disk diffusion test; type: functional, organism-based; in short: as §1
[12] = system: HeLa; assay: Induction of apoptosis in human HeLa cells at 20 uM after 48 hrs by Hoechst 33258/propidium iodide staining based phase contrast microscopic analysis; type: functional; in short: as §3
[13] = system: Caco-2; assay: Antiproliferative activity against human Caco2 cells after 24 and 72 hrs by MTT assay; type: functional, cell-based; in short: as §2
[14] = system: Bacillus cereus; assay: Antimicrobial activity against Bacillus cereus ATCC 11778 for 24 hrs by microdillution method; type: functional; in short: as §5
[15] = system: Escherichia coli; assay: Antimicrobial activity against Escherichia coli ATCC 25922 assessed as zone of inhibition at 30 uL for 24 hrs at 37 degC by disk diffusion test; type: functional, organism-based; in short: as §4
[16] = system: Bacillus thuringiensis; assay: Antimicrobial activity against Bacillus thuringiensis for 24 hrs by microdillution method; type: functional; in short: as §5
[17] = system: Bacillus cereus; assay: Antimicrobial activity against Bacillus cereus ATCC 11778 assessed as zone of inhibition at 30 uL for 24 hrs at 30 degC by disk diffusion test; type: functional; in short: as §1
[18] = system: Pseudomonas aeruginosa; assay: Antimicrobial activity against Pseudomonas aeruginosa ATCC 35032 assessed as zone of inhibition at 30 uL for 24 hrs at 37 degC by disk diffusion test; type: functional, organism-based; in short: as §4
[19] = system: HL-60; assay: Induction of necrosis in human HL60 cells at 20 uM after 48 hrs by Hoechst 33258/propidium iodide staining based phase contrast microscopic analysis; type: functional; in short: as §3
[20] = Antiproliferative activity against human Saos2 cells after 24 and 72 hrs by MTT assay; type: functional, cell-based; conditions: SAOS-2; in short: as §2
[21] = system: Enterococcus faecalis; assay: Antimicrobial activity against Enterococcus faecalis ATCC 29212 assessed as zone of inhibition at 30 uL for 24 hrs at 37 degC by disk diffusion test; type: functional, organism-based; in short: as §4
[22] = system: Cyberlindnera jadinii; assay: Antimicrobial activity against Candida utilis ATCC 9950 assessed as zone of inhibition at 30 uL for 24 hrs at 30 degC by disk diffusion test; type: functional, organism-based; in short: as §1
[23] = system: MCF7; assay: Induction of apoptosis in human MCF7 cells at 20 uM after 48 hrs by Hoechst 33258/propidium iodide staining based phase contrast microscopic analysis; type: functional; in short: as §3
[24] = system: Nakaseomyces glabratus; assay: Antimicrobial activity against Candida glabrata assessed as zone of inhibition at 30 uL for 24 hrs at 30 degC by disk diffusion test; type: functional, organism-based; in short: as §1
[25] = system: Caco-2; assay: Induction of necrosis in human Caco2 cells at 20 uM after 48 hrs by Hoechst 33258/propidium iodide staining based phase contrast microscopic analysis; type: functional; in short: as §3
[26] = system: Candida tropicalis; assay: Antimicrobial activity against Candida tropicalis assessed as zone of inhibition at 30 uL for 24 hrs at 30 degC by disk diffusion test; type: functional, organism-based; in short: as §1
[27] = system: SAOS-2; assay: Induction of apoptosis in human Saos2 cells at 20 uM after 48 hrs by Hoechst 33258/propidium iodide staining based phase contrast microscopic analysis; type: functional; in short: as §3
[28] = system: Staphylococcus aureus; assay: Antimicrobial activity against Staphylococcus aureus ATCC 25923 assessed as zone of inhibition at 30 uL for 24 hrs at 37 degC by disk diffusion test; type: functional, organism-based; in short: as §4
[29] = system: Bacillus thuringiensis; assay: Antimicrobial activity against Bacillus thuringiensis assessed as zone of inhibition at 30 uL for 24 hrs at 30 degC by disk diffusion test; type: functional; in short: as §1
[30] = system: Salmonella typhimurium; assay: Antimicrobial activity against Salmonella typhimurium ATCC 14028 assessed as zone of inhibition at 30 uL for 24 hrs at 37 degC by disk diffusion test; type: functional, organism-based; conditions: Salmonella enterica subsp. enterica serovar Typhimurium; in short: as §4
[31] = system: Proteus vulgaris; assay: Antimicrobial activity against Proteus vulgaris ATCC 33420 assessed as zone of inhibition at 30 uL for 24 hrs at 37 degC by disk diffusion test; type: functional, organism-based; in short: as §4
[32] = system: HL-60; assay: Induction of apoptosis in human HL60 cells at 20 uM after 48 hrs by Hoechst 33258/propidium iodide staining based phase contrast microscopic analysis; type: functional; in short: as §3
[33] = system: HT-29; assay: Induction of necrosis in human HT-29 cells at 20 uM after 48 hrs by Hoechst 33258/propidium iodide staining based phase contrast microscopic analysis; type: functional; in short: as §3
[34] = system: HT-29; assay: Antiproliferative activity against human HT-29 cells after 24 and 72 hrs by MTT assay; type: functional, cell-based; in short: as §2
[35] = system: Saccharomyces cerevisiae; assay: Antimicrobial activity against Saccharomyces cerevisiae ATCC 9763 assessed as zone of inhibition at 30 uL for 24 hrs at 30 degC by disk diffusion test; type: functional, organism-based; in short: as §1
[36] = system: HT-29; assay: Induction of apoptosis in human HT-29 cells at 20 uM after 48 hrs by Hoechst 33258/propidium iodide staining based phase contrast microscopic analysis; type: functional; in short: as §3
[37] = system: SAOS-2; assay: Induction of necrosis in human Saos2 cells at 20 uM after 48 hrs by Hoechst 33258/propidium iodide staining based […] microscopic analysis; type: functional; in short: as §3
[38] = system: HL-60; assay: Antiproliferative activity against human HL60 cells after 24 and 72 hrs by MTT assay; type: functional, cell-based; in short: as §2

SMILES | diameter of the inhibition zone (DIZ) [1] | IC50 [2] | diameter of the inhibition zone (DIZ) [3] | Activity [4] | Activity [5] | Activity [6] | diameter of the inhibition zone (DIZ) [7] | diameter of the inhibition zone (DIZ) [8] | IC50 [9] | diameter of the inhibition zone (DIZ) [11] | Activity [12] | IC50 [13] | diameter of the inhibition zone (DIZ) [15] | MIC [16] | diameter of the inhibition zone (DIZ) [17] | diameter of the inhibition zone (DIZ) [18] | Activity [19] | IC50 [20] | diameter of the inhibition zone (DIZ) [21] | diameter of the inhibition zone (DIZ) [22] | also measured
CC(=O)O[C@H]1CC[C@]2(C)[C@H]3CC=C4[C@@H]5CC(C)(C)CC[C@]5(C(=O)OCc5ccccc5)CC[C@@]4(C)[C@]3(C)CC[C@H]2[C@]1(C)/C=N/O | inactive | 40.3 µM | inactive | 50% | 48% | 19% | inactive | inactive | 9.9 µM | inactive | 15% | 20.3 µM | inactive | inactive | inactive | inactive | 50% | 11.7 µM | inactive | inactive | MIC [10]: inactive; MIC [14]: inactive; Activity [23]: 10%; diameter of the inhibition zone (DIZ) [24]: inactive; Activity [25]: 33%; diameter of the inhibition zone (DIZ) [26]: inactive; Activity [27]: 24%; diameter of the inhibition zone (DIZ) [28]: inactive; diameter of the inhibition zone (DIZ) [29]: inactive; diameter of the inhibition zone (DIZ) [30]: inactive; diameter of the inhibition zone (DIZ) [31]: inactive; Activity [32]: 5%; Activity [33]: 14%; IC50 [34]: 21.4 µM; diameter of the inhibition zone (DIZ) [35]: inactive; Activity [36]: 24%; Activity [37]: 44%; IC50 [38]: 8.68 µM
CC1(C)CC[C@]2(C(=O)O)CC[C@]3(C)C(=CC[C@@H]4[C@@]5(C)CC[C@H](O)[C@@](C)(/C=N/O)[C@@H]5CC[C@]43C)[C@@H]2C1 | 11 mm | 8.71 µM | inactive | 3% | 4% | 23% | inactive | inactive | 7.5 µM | inactive | 26% | 28.1 µM | inactive | 128 µg/mL (≈ 264 µM) | 9 mm | inactive | 3% | 7.93 µM | inactive | inactive | MIC ([10]; ATCC 6633, 24 h): 64 µg/mL (≈ 132 µM); MIC ([14]; ATCC 11778, 24 h): 128 µg/mL (≈ 264 µM); Activity [23]: 26%; diameter of the inhibition zone (DIZ) [24]: inactive; Activity [25]: 3%; diameter of the inhibition zone (DIZ) [26]: inactive; Activity [27]: 27%; diameter of the inhibition zone (DIZ) [28]: inactive; diameter of the inhibition zone (DIZ) [29]: 10 mm; diameter of the inhibition zone (DIZ) [30]: inactive; diameter of the inhibition zone (DIZ) [31]: inactive; Activity [32]: 30%; Activity [33]: 0.7%; IC50 [34]: 10.9 µM; diameter of the inhibition zone (DIZ) [35]: inactive; Activity [36]: 27%; Activity [37]: 3%; IC50 [38]: 3.9 µM
CC1(C)CC[C@]2(C(=O)OCc3ccccc3)CC[C@]3(C)C(=CC[C@@H]4[C@@]5(C)CC[C@H](O)[C@@](C)(/C=N/NC(N)=S)[C@@H]5CC[C@]43C)[C@@H]2C1 | inactive | 23.6 µM | inactive | 55% | 63% | 4% | inactive | inactive | 6.05 µM | inactive | 5% | 36.5 µM | inactive | inactive | inactive | inactive | 64% | 6.97 µM | inactive | inactive | MIC [10]: inactive; MIC [14]: inactive; Activity [23]: 4%; diameter of the inhibition zone (DIZ) [24]: inactive; Activity [25]: 48%; diameter of the inhibition zone (DIZ) [26]: inactive; Activity [27]: 5%; diameter of the inhibition zone (DIZ) [28]: inactive; diameter of the inhibition zone (DIZ) [29]: inactive; diameter of the inhibition zone (DIZ) [30]: inactive; diameter of the inhibition zone (DIZ) [31]: inactive; Activity [32]: 2%; Activity [33]: 32%; IC50 [34]: 15 µM; diameter of the inhibition zone (DIZ) [35]: inactive; Activity [36]: 2%; Activity [37]: 41%; IC50 [38]: 6.21 µM
